ChEMBL document CHEMBL3297687, “Eremophilane-type sesquiterpenoids with diverse skeletons from Ligularia sagitta” (J Nat Prod, 2014)
Converted amounts (≈) assume the structure as drawn.

Assays:
[1] = test system: Bacillus cereus; test: Antibacterial activity against Bacillus cereus grown in sheep blood agar media assessed as concentration required to inhibit bacterial growth due to absence of hemolysis of erythrocytes after 18 hrs by […] broth dilution method; type: functional
In short: (§1)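 Colonies from overnight culture on 5% sheep blood agar were suspended in Mueller−Hinton broth to 0.5 McFarland (about 1.5 × 10^8 CFU/mL), then diluted 10-fold. Aqueous stocks (1 g/L) were used at once and doubly diluted 250−0.125 μg/mL in Mueller−Hinton broth with 5% defibrinated sheep blood. Final inoculum was 2 × 10^5−7 × 10^5 CFU/mL. Plates were incubated 18 h at 35 °C. MIC was taken as the lowest concentration with no growth, shown by absence of erythrocyte hemolysis. Triplicate; ampicillin control.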

[2] = test system: Staphylococcus aureus; test: Antibacterial activity against Staphylococcus aureus grown in sheep blood agar media assessed as concentration required to inhibit bacterial growth due to absence of hemolysis of erythrocytes after 18 hrs by […] broth dilution method; type: functional; in short: as §1
[3] = test system: Bacillus subtilis; test: Antibacterial activity against Bacillus subtilis grown in sheep blood agar media assessed as concentration required to inhibit bacterial growth due to absence of hemolysis of erythrocytes after 18 hrs by […] broth dilution method; type: functional; in short: as §1
[4] = test system: Escherichia coli; test: Antibacterial activity against Escherichia coli grown in sheep blood agar media assessed as concentration required to inhibit bacterial growth due to absence of hemolysis of erythrocytes after 18 hrs by […] broth dilution method; type: functional; in short: as §1
[5] = test system: Pectobacterium carotovorum; test: Antibacterial activity against Erwinia carotovora grown in sheep blood agar media assessed as concentration required to inhibit bacterial growth due to absence of hemolysis of erythrocytes after 18 hrs by […] broth dilution method; type: functional; in short: as §1
[6] = test system: HeLa; test: Cytotoxicity against human HeLa cells after 48 hrs by SRB method; type: functional, cell-based
[7] = test system: HL-60; test: Cytotoxicity against human HL60 cells after 48 hrs by SRB method; type: functional, cell-based; conditions: HL-60, 48 h
[8] = Cytotoxicity against human […] cells after 48 hrs by SRB method; type: functional, cell-based

Row | SMILES | MIC [1] [µg/mL] | MIC [2] [µg/mL] | MIC [3] [µg/mL] | MIC [4] [µg/mL] | MIC [5] [µg/mL] | IC50 [6] [µM] | IC50 [7] [µM] | IC50 [8] [µM]
1 | C=C(CO)C(=O)O[C@@H]1C2=C(C)C(=O)O[C@@]2(O)C[C@@]23O[C@@H]2CC[C@H](C)[C@@]13C | 7.25 (≈ 19.9 µM) | 7.25 (≈ 19.9 µM) | 15.5 (≈ 42.5 µM) | 7.25 (≈ 19.9 µM) | 7.25 (≈ 19.9 µM) | – | – | –
2 | CC1=C2[C@@H](O)[C@]3(C)[C@@H](C)CC[C@H]4O[C@]43C[C@@]2(O)OC1=O | 62.5 (≈ 223 µM) | 125 (≈ 446 µM) | 125 (≈ 446 µM) | 125 (≈ 446 µM) | 125 (≈ 446 µM) | – | – | –
3 | CC(=O)[C@@]12O[C@@H]1[C@@]1(C)C(=CC2=O)[C@H](O)CC[C@@H]1C | > 250 | > 250 | > 250 | 31.2 (≈ 125 µM) | 62.5 (≈ 250 µM) | 13 | 13 | 13
4 | CC(=O)C1=C[C@@]2(C)C(=CC1=O)[C@H](O)CC[C@@H]2C | > 250 | > 250 | > 250 | 31.2 (≈ 133 µM) | > 250 | – | – | –
5 | C/C=C(/CO)C(=O)O[C@@H]1C2=C(C)C(=O)O[C@]2(OC)C[C@@]23O[C@@H]2CC[C@H](C)[C@@]13C | 62.5 (≈ 159 µM) | 125 (≈ 319 µM) | 125 (≈ 319 µM) | 62.5 (≈ 159 µM) | 125 (≈ 319 µM) | 13 | 13 | 13
6 | C/C=C(/CO)C(=O)O[C@@H]1C2=C(C)C(=O)O[C@@]2(O)C[C@@]23O[C@@H]2CC[C@H](C)[C@@]13C | 15.5 (≈ 41 µM) | 7.25 (≈ 19.2 µM) | 7.25 (≈ 19.2 µM) | 7.25 (≈ 19.2 µM) | 7.25 (≈ 19.2 µM) | – | – | –
7 | CC1(C)S[C@@H]2[C@H](NC(=O)[C@H](N)c3ccccc3)C(=O)N2[C@H]1C(=O)O [AMPICILLIN] | 25 (≈ 71.5 µM) | 25 (≈ 71.5 µM) | 12.5 (≈ 35.8 µM) | 100 (≈ 286 µM) | 100 (≈ 286 µM) | – | – | –
8 | CO[C@@]12[C@H](COC(N)=O)C3=C(C(=O)C(C)=C(N)C3=O)N1C[C@@H]1N[C@@H]12 [MITOMYCIN] | – | – | – | – | – | 3 | 3 | 3
